Measured values from different studies.
Compare with care: the assays were run in different laboratories.
Cell line: MDA-MB-231

COc1ccc(/C=C/C(=O)c2cc(Br)ccc(=O)c2O)cc1 — IC50 (cell growth or viability, MTT; 48 h): 5.5 µM
Clc1ccc(Cn2c(-c3ccc(Cl)cc3)nc3ccccc32)cc1 — IC50 (cell growth or viability, MTT): 7.48 µM
C=CC1=C(C)c2cc3[nH]c(cc4nc(cc5[nH]c(cc1n2)c(C)c5CCC(=O)O)C(CCC(=O)O)=C4C)c(C)c3C=C — IC50 (cell growth or viability; 4 h, dark): > 100 µM
COc1c(C)c(OC)c2c(c1C)OC(c1ccccc1)CC2=O (centres unmarked) — IC50 (cell growth or viability, SRB; 72 h): > 50 µM
Cc1ccc2nc(-c3cc(Br)ccc3O)[nH]c2c1 — IC50 (cell growth or viability, MTT; 48 h): 6.69 µM
CCn1c(-c2nnc(NC(=O)c3cc4c([nH]c5ccccc54)c(-c4ccc(OC)cc4)n3)s2)cc2ccccc21 — IC50 (cell growth or viability, MTT; 72 h): 9.39 µM
C=CCn1c(-c2ccc([N+](=O)[O-])cc2)nc2ccccc21 — IC50 (cell growth or viability, MTT): 43.9 µM
Cc1nc(Nc2ncc(C(=O)Nc3c(C)cccc3Cl)s2)cc(N2CCN(CCO)CC2)n1 — IC50 (cell growth or viability, MTT; 48 h): 19.4 µM
C[C@@H]1C[C@H](c2cccc(Cl)c2)c2c(cc3ccccn23)C(=O)O1 (racemic) — IC50 (cell growth or viability, resazurin; 72 h): 36 µM
COc1ccc(Br)cc1/C=C/C(=O)c1ccc(NC(C)=O)cc1 — IC50 (cell growth or viability, MTT; 72 h): 9.5 µM
O=[N+]([O-])c1ccc(-c2nc3ccccc3[nH]2)cc1 — IC50 (cell growth or viability, MTT; 48 h): 26.9 µM
COC1=C2C[C@@H](C)C[C@H](OC)[C@H](O)[C@@H](C)/C=C(\C)[C@H](OC(N)=O)[C@@H](OC)/C=C\C=C(/C)C(=O)NC(=CC1=O)C2=O — IC50 (cell growth or viability, MTT): 0.065 µM
Oc1cccc(Nc2ccc3ncnc(Nc4cccc(C(F)(F)F)c4)c3c2)c1 — IC50 (cell growth or viability, MTT; 24 h): 3.34 µM
[Na+].[Na+].[Na+].[O]=[V]([O-])([O-])[O-] — IC50 (cell migration, inhibitor): 5.6 µM
c1ccc2[nH]c(-c3ccc4c(c3)OCO4)nc2c1 — IC50 (cell growth or viability, MTT; 48 h): > 100 µM
Oc1ccccc1-c1ccc2ncnc(Nc3cccc(C(F)(F)F)c3)c2c1 — IC50 (cell growth or viability, MTT; 24 h): 8.58 µM
COc1ccc(-c2nc3ccc(C)cc3[nH]2)cc1O — IC50 (cell growth or viability, MTT; 48 h): 55.1 µM
CC(=O)O[C@@]12CO[C@@H]1C[C@H](O)[C@@]1(C)C(=O)[C@H](O)C3=C(C)[C@@H](OC(=O)[C@H](O)[C@@H](NC(=O)OC(C)(C)C)c4ccccc4)C[C@@](O)([C@@H](OC(=O)c4ccccc4)[C@H]21)C3(C)C — IC50 (cell growth or viability, resazurin; 72 h): 0.02 µM
Cc1ccc2nc(-c3ccc([N+](=O)[O-])cc3)n(Cc3ccccc3)c2c1 — IC50 (cell growth or viability, MTT): 8.11 µM
O=C(Nc1nnc(-c2cc3ccccc3[nH]2)s1)c1cc2c([nH]c3ccccc32)c(-c2ccccc2)n1 — IC50 (cell growth or viability, MTT; 72 h): 3.94 µM
Cc1cc(NS(=O)(=O)c2ccc(NC(=O)COc3ccc(C(C)(C)c4ccccc4)cc3)cc2)nc(C)n1 — IC50 (cell growth or viability, MTT; 72 h): 38.9 µM
C[C@@H]1C[C@@H](c2cccc(F)c2)c2c(cc3ccccn23)C(=O)O1 (racemic) — IC50 (cell growth or viability, resazurin; 72 h): 52.9 µM
CC(C)=CCc1c(O)c(CC=C(C)C)c2oc3c(O)ccc(O)c3c(=O)c2c1O — IC50 (cell growth or viability; 48 h): 17.1 µM
